Experimental data as given in ChEMBL document CHEMBL1147677, “Synthesis and biological evaluation of glycosidase inhibitors: gem-difluoromethylenated nojirimycin analogues” (J Med Chem, 2006).

What was measured:
[1] = molecular target: T1, Tissue alpha-L-fucosidase (Homo sapiens, UniProt P04066); assay: Inhibition of human placenta alpha fucosidase at pH 6.8
T1 sequence (P04066 whole entry): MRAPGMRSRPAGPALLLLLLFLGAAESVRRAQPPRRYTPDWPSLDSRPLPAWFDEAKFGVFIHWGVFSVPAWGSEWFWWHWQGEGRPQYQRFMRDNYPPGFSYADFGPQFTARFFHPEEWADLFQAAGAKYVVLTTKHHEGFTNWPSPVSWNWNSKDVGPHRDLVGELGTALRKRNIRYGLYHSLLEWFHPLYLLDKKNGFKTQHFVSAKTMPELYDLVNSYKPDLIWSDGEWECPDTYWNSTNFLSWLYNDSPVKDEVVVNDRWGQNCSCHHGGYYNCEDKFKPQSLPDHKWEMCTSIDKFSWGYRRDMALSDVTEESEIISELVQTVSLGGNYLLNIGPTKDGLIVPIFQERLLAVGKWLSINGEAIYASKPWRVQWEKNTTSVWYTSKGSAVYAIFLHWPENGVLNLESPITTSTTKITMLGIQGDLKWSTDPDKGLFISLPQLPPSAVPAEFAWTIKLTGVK
Procedure, shortened: (§1)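 Nitrophenyl glycoside substrate hydrolysis in 0.1 M sodium phosphate, pH 6.8, 25 °C. Seven cuvettes hold a fixed inhibitor concentration and seven hold none, each across varying substrate levels. The reaction is started with diluted enzyme, and 4- or 2-nitrophenol release is followed at 400 nm for 2 min. Ki = [I]/(KM′/KM − 1) from KM with and without inhibitor.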

[2] = Inhibition of yeast alpha glucosidase at pH 6.8; set-up: species or system Saccharomyces cerevisiae; procedure, shortened: as §1
Alpha-galactosidase = Alpha-galactosidase (Coffea arabica, UniProt Q5DUH8); assay: Inhibition of green coffee beans alpha galactosidase at pH 6.8; procedure, shortened: as §1
[3] = molecular target: T2, Tissue alpha-L-fucosidase (Bos taurus, UniProt Q2KIM0); assay: Inhibition of bovine kidney alpha fucosidase at pH 6.8; procedure, shortened: as §1
T2 sequence (Q2KIM0 whole entry): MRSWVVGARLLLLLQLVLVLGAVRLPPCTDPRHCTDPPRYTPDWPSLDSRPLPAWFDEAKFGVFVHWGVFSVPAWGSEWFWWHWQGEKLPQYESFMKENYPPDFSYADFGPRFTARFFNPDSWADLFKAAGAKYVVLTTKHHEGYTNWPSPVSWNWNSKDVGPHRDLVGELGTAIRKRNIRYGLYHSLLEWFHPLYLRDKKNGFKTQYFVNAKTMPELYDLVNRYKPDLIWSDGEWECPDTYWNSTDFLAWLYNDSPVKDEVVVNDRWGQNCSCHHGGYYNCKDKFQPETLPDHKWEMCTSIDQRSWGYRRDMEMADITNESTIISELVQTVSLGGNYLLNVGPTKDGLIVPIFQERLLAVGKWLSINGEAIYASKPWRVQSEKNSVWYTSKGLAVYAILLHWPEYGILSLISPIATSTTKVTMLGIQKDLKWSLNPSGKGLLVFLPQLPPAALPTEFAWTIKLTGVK

[4] = Dissociation constant, pKa of the compound; assay type: physicochemical

Sequence of Alpha-galactosidase (Q5DUH8 whole entry): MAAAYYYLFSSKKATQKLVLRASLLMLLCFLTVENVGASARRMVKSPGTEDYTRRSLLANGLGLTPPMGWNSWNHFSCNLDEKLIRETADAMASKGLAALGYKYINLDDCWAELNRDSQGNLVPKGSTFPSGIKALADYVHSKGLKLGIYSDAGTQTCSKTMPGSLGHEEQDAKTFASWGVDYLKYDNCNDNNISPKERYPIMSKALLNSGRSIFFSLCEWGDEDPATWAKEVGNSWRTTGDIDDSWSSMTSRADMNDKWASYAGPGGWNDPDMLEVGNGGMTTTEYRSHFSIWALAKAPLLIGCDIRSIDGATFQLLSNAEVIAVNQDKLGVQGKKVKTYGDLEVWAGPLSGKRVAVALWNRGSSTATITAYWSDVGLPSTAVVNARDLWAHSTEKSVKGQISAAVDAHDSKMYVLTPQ

Row | Ki [1] [µM] | Ki [2] [µM] | Ki (Alpha-galactosidase) [µM] | Ki [3] [µM] | pKa [4] | Structure (SMILES)
1 | > 1000 | > 1000 | > 1000 | > 1000 |  | C[C@H]1NC[C@H](O)[C@@H](O)C1(F)F
2 |  |  |  |  | 5.3 | OC[C@H]1NC[C@@H](O)[C@@H](O)C1(F)F
3 | 250 | > 1000 | > 1000 | 570 |  | C[C@@H]1NC[C@@H](O)[C@H](O)C1(F)F
